Measured values reported in ChEMBL document CHEMBL1136652, “Conformationally-restricted analogues and partition coefficients of the 5-HT3 serotonin receptor ligands meta-chlorophenylbiguanide (mCPBG) and meta-chlorophenylguanidine (mCPG)” (Bioorg Med Chem Lett, 2003).

target: Serotonin 3 (5-HT3) receptor; assay: Binding affinity for 5-HT3 receptor of NG108-15 cells using [3H]GR-65630; assay type: cell-based; conditions: not given
Procedure, shortened: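 Competition binding against 1 nM [3H]GR65630 (84.2 Ci/mmol; KD 0.7 nM); nonspecific binding defined with […]. Incubation 30 min at room temperature, then filtration on presoaked glass fiber filters, ice-cold buffer wash, scintillation counting. Log concentration vs percent inhibition fitted by nonlinear least squares assuming 100% maximal inhibition; Ki from IC50 via Cheng-Prusoff.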

`CC1N=C(N)N=C(N)N1c1cccc(Cl)c1` (stereo not given) and `CC1(C)N=C(N)N=C(N)N1c1cccc(Cl)c1` cannot be ordered by Ki: > 10 µM for the first, > 10 µM for the second.

Compared with `NC1=Nc2cc(Cl)ccc2CN1`, `Nc1nc2ccc(Cl)cc2[nH]1` is 21-fold higher in Ki: 0.034 µM for the first, 0.725 µM for the second. The first binds more tightly here.

Going from `Nc1nccc(Nc2cccc(Cl)c2)n1` to `Nc1ncnc(Nc2cccc(Cl)c2)n1`, the Ki rises from 1.46 µM to > 10 µM. The first binds more tightly here.

`Nc1nc(Nc2cccc(Cl)c2)n[nH]1` and `Nc1ncnc(Nc2ccccc2)n1` [AMANOZINE] cannot be ordered by Ki: > 10 µM for the first, > 10 µM for the second.

With `Nc1ncnc(Nc2ccc3ccccc3c2)n1` the Ki was > 10 µM.

test system: not listed separately; assay: Partition coefficient in an aqueous 1-octanol buffer system by the shake-flask method; assay type: physicochemical; conditions: 1-octanol/aqueous buffer
Procedure, shortened: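 LogP_app by shake-flask in aqueous buffer/1-octanol at pH 7.4 (ionic strength 0.10 M NaCl), 23±1.0 °C. Aqueous-phase compound concentration measured spectrophotometrically; values are means of duplicate determinations run in triplicate.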

First: N=C(N)Nc1cc(Cl)c(Cl)c(Cl)c1
Second: N=C(N)NC(=N)Nc1cc(Cl)c(Cl)c(Cl)c1
The logD of the first is lower: 1.16 for the first, 1.47 for the second.

Compared with `N=C(N)NC(=N)Nc1cccc(Cl)c1`, `N=C(N)NC(=N)Nc1ccccc1` [PHENYL BIGUANIDE] is lower in logD: -0.38 for the first, -1.17 for the second.

Compared with `NC(N)=Nc1cccc(Cl)c1`, `N=C(N)Nc1ccccc1` [PHENYLGUANIDINE] is lower in logD: -0.64 for the first, -1.32 for the second.
